The results in this text go back to ChEMBL document CHEMBL4513216, “Probing the Open Global Health Chemical Diversity Library for Multistage-Active Starting Points for Next-Generation Antimalarials” (ACS Infect Dis, 2020).

Each structure is given as a SMILES string.

The data set is described as follows: Toxicity liver stage against HepG2, at 10uM. Type of data set: cell-based. Also noted: test concentration 10 uM, cell line HepG2-A16-CD81EGFP. The following applies: human, HepG2-A16-CD81EGFP cells; read-out: INHIBITION
Put shortly:
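Uninfected HepG2-A16-CD81EGFP cells, 3 × 10^3 per well, 1536-well, plated on prespotted compound at 10 μM final, parasite-free screening media added to match infected plates; puromycin 10 μM positive, DMSO 0.5% negative; run in parallel with 48 h PbLuc assay at 37 °C, 5% CO2; viability by CellTiter-Glo luminescence, normalized to controls.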
As for `COc1ccc(-c2noc([C@@H]3C[C@@H](O)CN3C3CCN(C)CC3)n2)cc1`, the cytotoxicity at 10 µM is -1.16%.
Next, `CC(C)NC(=O)c1nc2c(s1)CCCN2C(C)C`: -143%; `Cc1nc(CN2CCOC3(CCCN(c4nccs4)C3)C2)cs1` (stereo unspecified): 16.3%; `Cc1csc(CN2CC[C@H]3C[C@@H](c4noc(C)n4)O[C@@H]3C2)n1`: -1.2%.
`CS(=O)(=O)NC[C@]12COC[C@H]1CN(C(=O)c1ncccn1)C2`: the cytotoxicity at 10 µM worked out at 4.9%.
Turning to `CN(C)Cc1nn(C)c2c1CN(S(=O)(=O)c1ccccc1F)C2`, the cytotoxicity at 10 µM was determined as 5.6%.
The same measure for `Cn1cnnc1SCc1cc2c(cc1Cl)OCO2`: 7.03%.
The same measure for `CC(C)c1nnc2ccc(N3CCCC(C(=O)Nc4nccs4)C3)nn12` (stereo unspecified): 3.86%; for `COc1ccc(Nc2nc3c(C)nn(C)c3c(=O)n2C)c(C)c1`: -6.06%; for `Cn1nc(C(=O)N2CCSCC2)cc1NC(=O)c1ccco1`: 1.11%.
The same measure for `COc1ccc2nc(NC(=O)c3c(C(=O)O)cnn3C)sc2c1`: 7.19%.
For `CCC(CN1CCCC1)NC(=O)C1(c2ccc(F)cc2)CC1` (stereo unspecified), the cytotoxicity at 10 µM is -1.76%.
Take `CC(C)(C)CC(=O)N1CSCC1C(=O)NC1=NCCS1` (stereo unspecified): the cytotoxicity at 10 µM turned out to be 17.9%.
The same measure for `CC(C)(C)NC(=O)CNc1ncc(Br)cn1`: 2.96%; for `CC(O)CN(Cc1cccc(C(N)=O)c1)c1ccccc1` (stereo unspecified): 10.1%; for `CNS(=O)(=O)C1CCN(c2cc(C(C)C)nc(C(C)C)n2)C1` (stereo unspecified): -3.33%.
`CC(=O)N(C)CC(=O)NC(C)c1ccc(OCCC(C)C)cc1` (stereo unspecified): the cytotoxicity at 10 µM amounted to 8.59%.
Take `Cc1nn(C)c(C)c1C(=O)N1CCN(C(=O)CCC2CCCCC2)CC1`: the cytotoxicity at 10 µM was -5.47%.
For `Cc1occc1C(=O)NCC(O)c1ccc(Cl)s1` (stereo unspecified), the cytotoxicity at 10 µM was -16.4%.
`COc1ccc(Oc2ncccc2NC(=O)N2CCOCC2C)cc1` (stereo unspecified): the cytotoxicity at 10 µM is -2.43%.
Next, `CC(NC(=O)N1CCc2ccccc2C1)c1nncn1C` (stereo unspecified): -6.98%.
The same measure for `CC(C)(C)NC(=O)Cn1nc(C2CC2)cc(C(F)(F)F)c1=O`: -13.9%; for `Cc1cc(C)n(-c2cncc(NCCNS(C)(=O)=O)n2)n1`: -3.98%.
The same measure for `COCCN(CCC#N)S(=O)(=O)c1cc(F)cc(F)c1`: -3.32%.
On to `CC(C)c1ncc(C(=O)N2CCOCC2CC(=O)c2ccco2)s1` (stereo unspecified), for which the cytotoxicity at 10 µM came out at 5.08%.
The same measure for `Cc1cc(CNCc2c(C(C)C)nn(C)c2N2CCOCC2)no1`: 16.5%.
The same measure for `CC(=O)N1Cc2ccccc2C[C@H]1C(=O)Nc1ccccn1`: -3.09%; for `CN(Cc1nc(-c2cccnc2)no1)C(=O)c1cnc2n1CCCC2`: 6.32%.
Take `CCN(CC)CCNC(=O)C(C)OCC(F)(F)F` (stereo unspecified): the cytotoxicity at 10 µM is 4.23%.
The same measure for `CCc1nc(C)ncc1C(=O)N1CC(=O)N(C)c2ccccc21`: 6.62%; for `CC(C)COC(C)C(=O)N1CCC(C)CC1` (stereo unspecified): 2.95%.
Next, `COc1ccc(-c2ccc(C(=O)NS(C)(=O)=O)c(F)c2)c(F)c1`: 0.512%; `O=C(C[S+]([O-])C1CCCC1)NCCOc1cccc(Cl)c1` (stereo unspecified): -143%.
Next, `COc1ccc(-n2ccc(CNCc3ccc(OC)c(O)c3)n2)cc1`: 0.51%; `CCC1CN(C)c2ccccc2CN1C(=O)c1c[nH]c(=O)cc1C` (stereo unspecified): 16.1%.
Take `O=C(O)c1c(Cl)ncn1-c1ccccc1`: the cytotoxicity at 10 µM is -2.34%.
As to `COCc1cc(N(Cc2ccsc2)C2CC2)n2ncnc2n1`, the cytotoxicity at 10 µM was -3.75%.
Turning to `COCCN1CCC(NCc2c(C)nn(C)c2N(C)C)CC1`, the cytotoxicity at 10 µM is -2.11%.
Next, `COc1cc(I)c(Cl)cc1C(=O)N(C)CC(C)(C)O`: 11.4%.
Regarding `CCOCCC(=O)N(C)c1ccc(F)c(Cl)c1`, the cytotoxicity at 10 µM was determined as 0.232%.
For `N#CC1(NC(=O)c2ccc(-c3nc(C4CC4)n[nH]3)cc2)CCC1`, the cytotoxicity at 10 µM was determined as 0.614%.
Take `COC(=O)CN(Cc1ccccc1C)C(=O)C1CCC1`: the cytotoxicity at 10 µM is -3.64%.
`CC(C)(C)c1cnc(CN2CCC(NC(=O)CC3CCCC3)CC2)o1`: the cytotoxicity at 10 µM is -15.5%.
`CN1CCOC(C(=O)N2CCCC(C)(C)CC2)C1` (stereo unspecified): the cytotoxicity at 10 µM worked out at 6.67%.
Turning to `CC(C)CN1C(=O)C2(CCCC2)NC1c1cn(C)c(=O)n(C)c1=O` (stereo unspecified), the cytotoxicity at 10 µM was determined as 2.8%.
In the case of `O=C(O)c1ccc(CCNC(=O)C2(c3ccccc3)CC2)cc1`, the cytotoxicity at 10 µM came to 8.29%.
The same measure for `Cn1c(Nc2cn[nH]c2)c(C#N)c(=O)n(C)c1=O`: 14.9%; for `Cc1cn(-c2ccccc2)nc1NS(=O)(=O)c1cc(C(=O)O)cs1`: -18.9%; for `O=C([C@@H]1CCCO1)N1CCn2c(Cn3cccn3)cnc2C1`: -70.1%.
In the case of `Cc1ccoc1C(=O)N1CCn2cc(CN3CCCC3)nc2C1`, the cytotoxicity at 10 µM is -79.6%.
As to `CCOC(=O)C1(CCOC)CCN(Cc2nccn2CC)CC1`, the cytotoxicity at 10 µM is 6.77%.
The same measure for `C[C@@H]1CN(CCOc2ccc(F)cc2)CC[C@@]1(O)C1CCOCC1`: -7.19%; for `Cc1nc2ccccn2c1CN1C[C@@H](CN(C)CCO)[C@@H](CO)C1`: -11.4%.
For the compound `Cc1ccc(C2(O)CCN(C(=O)CCn3c(C)cccc3=O)CC2)nc1`, the cytotoxicity at 10 µM was -9.02%.
As to `COc1cccc(-c2cc(C(=O)NCCCn3cnnc3)[nH]n2)c1`, the cytotoxicity at 10 µM was 3.45%.
`CN1[C@H](CO)C[C@H](CNCc2ccc(CO)o2)[C@@H]1c1ccccc1F`: the cytotoxicity at 10 µM is -9.37%.
The same measure for `CCCS(=O)(=O)N1CCC2(CCC(=O)N(CCc3ccncc3)C2)CC1`: -11.7%; for `COCCCN1CC2(CCN(Cc3ncc[nH]3)CC2)CC1=O`: -2.89%; for `Cc1ccc2nc(CN3CCCCC3CCn3cccn3)cn2c1` (stereo unspecified): 7.31%.
The same measure for `CC(=O)NCCC1CCCCN1S(=O)(=O)c1ccc2ccccc2c1` (stereo unspecified): -125%; for `NC(=O)COc1ccc(CN2CCC3(CC2)[C@H](O)C[C@@H]3O)cc1Cl`: 3.76%; for `CCOC(=O)c1cccc(N2CCCC3(CCC(=O)N(C4CC4)C3)C2)n1` (stereo unspecified): -1.38%.
Next, `CCCN1CCC(CC(=O)NCc2cc(O)ncn2)CC1`: 14.7%; `O=C(CCc1cc(Cl)no1)N1CCCCC1CCn1ccnc1` (stereo unspecified): -1.83%; `CC(C1CCN(Cc2cnn(C)c2C2CC2)CC1)N1CCN(C)CC1` (stereo unspecified): -11.9%.
As for `COCc1ncc(CN2CC[C@@](C)(O)[C@@H](Cc3ccccc3)C2)cn1`, the cytotoxicity at 10 µM is 12.1%.
`CCc1nc2c(N3CCCC(c4nccn4CCOC)C3)ncnc2o1` (stereo unspecified): the cytotoxicity at 10 µM was -11.2%.
Next, `Cc1cccc(C(C(=O)NCC2(O)CCCCC2)N(C)C)c1` (stereo unspecified): -8.82%.
Regarding `O=C1CC[C@H]2CN(c3ncc(F)cn3)CC[C@H]2N1CCc1c[nH]cn1`, the cytotoxicity at 10 µM worked out at 3.96%.
Next, `Cc1nc2nc(C)c3c(=O)n(-c4ccn[nH]4)ccc3n2n1`: 0.87%; `COc1cccc2c1OCC(C(=O)NC1CCN(S(C)(=O)=O)CC1)C2` (stereo unspecified): -10.7%.
The same measure for `CN(Cc1nnc(C2CC2)n1C)C1CCN(Cc2ccncc2)C1` (stereo unspecified): -10.3%.
The same measure for `CCC(NC(=O)c1ccoc1)c1ccccc1OCC(=O)N1CCCC1` (stereo unspecified): -4.31%.
With `COc1cccc(COCC(=O)N2CCN(S(C)(=O)=O)CC2)c1`, the cytotoxicity at 10 µM was -10.7%.
With `Cc1cc(NC(=O)NCC(C(C)C)N2CCOCC2)n(C)n1` (stereo unspecified), the cytotoxicity at 10 µM was -17.2%.
Next, `O=C(CCCc1nnc(-c2ccccc2)o1)N1CCC1`: -3.41%; `Cn1cnnc1C1CCN(C(=O)CCCOc2ccccc2)CC1`: -7.62%; `O=C1CCc2cc(-c3csc(CCN4CCOC4=O)n3)c(F)cc2N1`: 35.2%.
The same measure for `CC(C)COCC(NC(=O)c1ccncc1)c1ccco1` (stereo unspecified): -9.53%; for `CC(NC(=O)CCOc1ccc(F)cc1)c1nnc2n1CCCCC2` (stereo unspecified): -8.71%.
With `Cc1nn(C)c(C)c1C1CCCN1C(=O)CCc1cscn1` (stereo unspecified), the cytotoxicity at 10 µM was -3.66%.
The same measure for `Cn1ccnc1CN1CCCN(C(=O)c2ccc(Cl)o2)CC1`: -7.03%; for `O=C1OCCC1N1CCN(C(=O)Cc2c[nH]c3ccccc23)CC1` (stereo unspecified): -7.03%; for `CC(C)n1c(=O)c2ccccc2n(CCCN(C)C)c1=O`: -13.2%.
Next, `CCC(CN1CCCCC1)NC(=O)C1(c2cccc(F)c2)CC1` (stereo unspecified): 0.689%; `O=C(NCc1ccncc1)c1nc2c(o1)CN(C(=O)c1cccnc1)C2`: 1.21%.
Next, `CN1CCC2(CCCN(C(=O)c3cncn3C)C2)CC1`: -0.757%; `O=C(CC1CC1)N1CC[C@H]2[C@@H]1CCC(=O)N2Cc1ccncc1`: -5.15%.
Turning to `CN(C)CCN1CCOCC2(CCCN(C(=O)Cc3ccccc3)C2)C1` (stereo unspecified), the cytotoxicity at 10 µM was 2.14%.
Regarding `COc1c(C)cc(CNCc2ccnc(N3CCOCC3)c2)cc1C`, the cytotoxicity at 10 µM stood at 11.9%.
Next, `CS(=O)(=O)N1CC[C@]2(C[C@@H](Oc3ccccn3)CO2)C1`: -144%; `COC[C@H]1CC[C@@H]2[C@@H](CCN2Cc2ccccn2)O1`: -72.6%.
Next, `CC(C)N(C)Cc1nnc2n1CCN(S(=O)(=O)C1CC1)CC2`: -1.13%; `COCCN1CC[C@@H]2CN(Cc3nccn3C)C[C@@H]2C1`: -76.5%.
`CC(C)CN1CCC2(CCN(Cc3nccs3)CC2)C1=O`: the cytotoxicity at 10 µM is -5.77%.
Take `Cc1cncc(C(=O)N2CC[C@@H]3[C@H]2CCC(=O)N3CCN(C)C)c1`: the cytotoxicity at 10 µM was -4.84%.
